Data set [1] in a line: Toxicity in immunodeficient nude mouse model xenografted with high alert medicated patient derived human GBM1 cells assessed as clinical symptoms at 50 mg/kg,ip QD for 27 days cotreatment with Temozolomide at 42 mg/kg,po QD for 5 days. The data set is classed as organism-based. The settings on record: in vivo, 648 h, time 27 day. An outline of the steps: (§1)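 Female athymic nude mice bearing subcutaneous GBM1-HAM PDX fragments (20 mm³); treatment began day 11 post-implant at tumour volumes 75-196 mm³, 10 per group. Compound i.p. daily in cyclodextrin vehicle (17 days alone, 27 days in combination); temozolomide 42 mg/kg p.o. daily for 5 days in PBS/glucose/Tween 80. Calliper volumes three times weekly; body weight and clinical signs monitored.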
Background: Xenograft models place foreign cells or tissue in a host animal.

The nature of data set [2]: Toxicity in immunodeficient nude mouse model xenografted with high alert medicated patient derived human GBM1 cells assessed as body weight change at 50 mg/kg,ip QD for 27 days cotreatment with Temozolomide at 42 mg/kg,po QD for 5 days. The data set is classed as organism-based. The settings on record: in vivo, 648 h, time 27 day. An outline of the steps: as §1
The nature of data set [3]: Metabolic stability in mouse plasma assessed as half life at 5 uM and measured upto 120 mins by UPLC-MS/MS analysis. The data set is classed as ADME, cell-free. An outline of the steps:
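Male mouse plasma at 37 °C with compound added from a 5 µM solution […]. Sampled at 0, 15, 30, 45, 60 and 120 min, quenched with acetonitrile and read by LC-MS/MS (MRM) in duplicate. Procaine positive control. Remaining % and t1/2 derived from MRM area relative to t = 0.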

The nature of data set [4]: Toxicity in immunodeficient nude mouse model xenografted with high alert medicated patient derived human GBM1 cells assessed as body weight change at 50 mg/kg,ip QD for 17 days. It is filed as organism-based. The settings on record: in vivo, 408 h, time 17 day. A digest of the protocol:
as §1

Data set [5] deals with U-87 MG. Description: Induction of autophagy in human U-87 MG cells assessed as decrease in P62 expression at 0.05 to 1 uM incubated for 48 hrs by Western blot analysis. The data set is classed as functional, cell-based. The settings on record: U-87MG ATCC. An outline of the steps: (§2)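 U-87 MG cells cultured two days, then exposed 48 h to increasing doses. Lysed in RIPA with protease inhibitors; 5 µg protein run on 4-20% SDS gels and transferred to PVDF. Probed for phospho/total AKT, S6, S6K, P62 and LC3, detected by ECL. Band intensities normalized to β-actin.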

Data set [6] in a line: Toxicity in immunodeficient nude mouse model xenografted with high alert medicated patient derived human GBM1 cells assessed as body weight change at 20 mg/kg,ip QD for 27 days cotreatment with Temozolomide at 42 mg/kg,po QD for 5 days. The data set is classed as organism-based. The settings on record: in vivo, 648 h, time 27 day. A digest of the protocol: as §1
Data set [7] can be described thus: Permeability across blood brain barrier in Swiss mouse assessed as brain to plasma ratio of (2R,4aR,9aR)-7-((E)-2-(5-hydroxy-2,2-dimethylchroman-7-yl)vinyl)-1,1,4a-trimethyl-2,3,4,4a,9,9a-hexahydro-1H-xanthene-2,5-diol metabolite at 15 mg/kg, ip and measured after 1.5 hrs by LC-MS/MS analysis. It is filed as ADME, organism-based. A digest of the protocol: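 Nine male Swiss mice given 15 mg/kg prodrug i.p. (4 mg/mL in cyclodextrin vehicle). Blood taken from three mice at each of 0.25, 0.75 and 1.5 h; animals then saline-perfused transcardially under isoflurane. Plasma and brain homogenate (1:1 water) acetonitrile-precipitated and analyzed by LC-MS/MS.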

In data set [8] the target is mTORC2 (Homo sapiens) (UniProt P42345+Q6R327+Q9BVC4+Q9BPZ7). The experiment in a line: Inhibition of mTORC2 signalling in human U-87 MG cells assessed as decrease in AKT phosphorylation at S473 residue at 0.05 to 1 uM incubated for 48 hrs by Western blot analysis. It is filed as cell-based. An outline of the steps:
as §2

Data set [9] can be described thus: Antitumor activity in high alert medicated patient derived human GBM1 cells xenografted in immunodeficient nude mouse model assessed as tumor growth inhibition at 20 mg/kg,ip QD cotreatment with Temozolomide at 42 mg/kg,po QD and measured after 11 days. The data set is classed as functional. The settings on record: GBM1, 264 h. A digest of the protocol: as §1

Data set [10] is described as follows: Metabolic stability in mouse liver microsomes assessed as compound remaining at 2.5 uM and measured after 45 mins in absence of NADPH by LC-MS/MS analysis. The settings on record: read-out: Stability. It is filed as ADME, Microsome. A general note: Liver microsomes are vesicles of endoplasmic reticulum, rich in cytochrome P450 enzymes.
Data set [11] in a line: Metabolic stability in mouse liver microsomes assessed as intrinsic clearance at 2.5 uM and measured upto 45 mins in presence of NADPH by LC-MS/MS analysis. It is filed as ADME, Microsome. The settings on record: read-out: CLH.
The target in data set [12] is T1, Oxysterol-binding protein 1 (Homo sapiens) (UniProt P22059).
T1 sequence (whole entry): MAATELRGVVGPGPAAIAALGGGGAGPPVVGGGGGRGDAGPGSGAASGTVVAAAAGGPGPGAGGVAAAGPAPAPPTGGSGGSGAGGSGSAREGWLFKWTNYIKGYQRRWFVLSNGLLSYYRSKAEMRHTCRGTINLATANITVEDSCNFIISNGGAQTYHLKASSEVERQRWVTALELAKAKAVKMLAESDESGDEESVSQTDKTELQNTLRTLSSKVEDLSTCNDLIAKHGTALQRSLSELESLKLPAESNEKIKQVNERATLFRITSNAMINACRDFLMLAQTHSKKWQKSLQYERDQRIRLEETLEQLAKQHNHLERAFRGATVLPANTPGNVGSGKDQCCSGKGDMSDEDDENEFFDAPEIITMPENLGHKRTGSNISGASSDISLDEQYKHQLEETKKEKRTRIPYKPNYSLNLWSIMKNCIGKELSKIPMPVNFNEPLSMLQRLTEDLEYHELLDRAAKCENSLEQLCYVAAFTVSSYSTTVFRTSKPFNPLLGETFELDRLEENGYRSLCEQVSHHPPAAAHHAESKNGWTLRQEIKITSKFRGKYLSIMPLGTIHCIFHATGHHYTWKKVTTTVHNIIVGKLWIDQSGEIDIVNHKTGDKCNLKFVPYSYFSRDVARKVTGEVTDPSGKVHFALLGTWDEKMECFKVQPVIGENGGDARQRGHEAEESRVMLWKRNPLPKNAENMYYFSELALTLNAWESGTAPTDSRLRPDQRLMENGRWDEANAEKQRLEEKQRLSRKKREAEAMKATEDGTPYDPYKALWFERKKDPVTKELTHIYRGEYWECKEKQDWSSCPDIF
The experiment in a line: Inhibition of human OSBP in human hTERT-RPE1 cells assessed as increase in OSBP recruitment at TGN and measured after 10 mins by confocal microscopy. It is filed as cell-based.

For data set [13], the system named is U-87 MG. Description: Induction of autophagy in human U-87 MG cells assessed as decrease in LC3I expression at 0.05 to 1 uM incubated for 48 hrs by Western blot analysis. It is filed as functional, cell-based. The settings on record: U-87MG ATCC. An outline of the steps: as §2
Data set [14] can be described thus: Antitumor activity in high alert medicated patient derived human GBM1 cells xenografted in immunodeficient nude mouse model assessed as tumor growth inhibition at 50 mg/kg,ip QD cotreatment with Temozolomide at 42 mg/kg,po QD and measured from 9 to 11 days. It is filed as functional. An outline of the steps:
as §1

Data set [15] in a line: Prodrug conversion in Swiss mouse plasma assessed as half life of (2R,4aR,9aR)-7-((E)-2-(5-hydroxy-2,2-dimethylchroman-7-yl)vinyl)-1,1,4a-trimethyl-2,3,4,4a,9,9a-hexahydro-1H-xanthene-2,5-diol metabolite at 20 mg/kg, IP and measured upto 6 hrs by LC-MS/MS analysis. The settings on record: in vivo. The data set is classed as ADME, organism-based. An outline of the steps:
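Male Swiss mice (5-6 weeks, 3 per dose) given a single i.p. dose of prodrug, 2.5 mg/mL in 15% hydroxypropyl-β-cyclodextrin in 65 mM phosphate pH 7.4. Retro-orbital blood taken at 5, 15, 30 min and 1, 3, 6 h; plasma acetonitrile-precipitated. Parent and metabolite quantified by LC-MS/MS with a 1-2,000 ng/mL calibration.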

Each structure is given as a SMILES string. Active and inactive are the calls of the source.

By half-life is commonly meant the time needed for the level to fall by half in the phase considered.

Consider `CC1(C)CCc2c(O)cc(/C=C/c3cc(O)c4c(c3)C[C@@H]3C(C)(C)[C@H](OC=O)CC[C@@]3(C)O4)cc2O1`, for which the Activity result in [1] is “Non-Toxic”; in data set [2] it was “Non-Toxic”; in data set [4], “Non-Toxic”; in [5] it was “Dose-Dependent Effect”; in [6], “Non-Toxic”; in data set [13] it was “Dose-Dependent Effect”. In addition, in data set [3], the half-life at 5 µM amounted to 51 min. Moreover, the BPR in data set [7] is listed as 1.74. In addition, the inhibition result in data set [8] is “Dose-Dependent Effect”. In addition, the TGDI at 20 mg/kg in [9] turned out to be 1.75. Besides, in data set [10], the remaining at 0.75 h, 2.5 µM stood at 16%. Besides, in [11], the microsomal CLint at 2.5 µM stood at 120 µL/min/mg. Besides, the inhibition entry in [12] is “Active”. In addition, the TGDI at 50 mg/kg in data set [14] came out at 2.07%. In addition, the t1/2 in data set [15] came out at 120 min.

Source of the values: ChEMBL document CHEMBL5370602, “Structure-Based Design of a Lead Compound Derived from Natural Schweinfurthins with Antitumor Properties That Target Oxysterol-Binding Protein” (J Med Chem, 2023).
